Test results taken from ChEMBL document CHEMBL1143066, “Characterization and optimization of selective, nonpeptidic inhibitors of cathepsin S with an unprecedented binding mode” (J Med Chem, 2007).

How the values were obtained:
[1] = biological target: Cathepsin B (Homo sapiens, UniProt P07858); assay: Inhibition of cathepsin B
In short: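 Cathepsin B (2 nM) in pH 6.1 phosphate/NaCl/DTT/EDTA/Tween-20 buffer, preincubated with inhibitor (in DMSO) for 5 min at 37 °C. Cbz-Phe-Arg-AMC 2.5 µM then added and AMC followed for 5 min (ex 355/em 450 nm). Five inhibitor levels spanning 10–90% inhibition, in duplicate. IC50 from V_i/V_o plots, converted as K_i = IC50 − E_t/2.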

[2] = biological target: T1, Cathepsin K (Homo sapiens, UniProt P43235); assay: Inhibition of cathepsin K
T1 sequence (P43235 whole entry): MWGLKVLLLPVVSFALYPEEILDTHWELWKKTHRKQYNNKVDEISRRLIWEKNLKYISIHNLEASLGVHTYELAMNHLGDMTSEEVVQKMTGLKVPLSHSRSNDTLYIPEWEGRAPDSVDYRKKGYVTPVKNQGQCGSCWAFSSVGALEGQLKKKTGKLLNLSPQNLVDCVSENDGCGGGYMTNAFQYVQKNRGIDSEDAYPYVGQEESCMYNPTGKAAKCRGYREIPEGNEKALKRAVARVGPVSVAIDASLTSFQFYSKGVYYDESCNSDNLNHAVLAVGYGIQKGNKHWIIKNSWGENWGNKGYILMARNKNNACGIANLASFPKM
In short: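 Cathepsin K at 10 nM, preincubated 5 min at 37 °C with DMSO-delivered inhibitor in pH 6.1 sodium phosphate buffer with NaCl, DTT, EDTA, Tween-20. Then 2.5 µM Cbz-Phe-Arg-AMC; AMC release monitored for 5 min (ex 355/em 450 nm). Duplicates at five inhibitor concentrations giving 10–90% inhibition. K_i = IC50 − E_t/2, with IC50 from V_i/V_o versus concentration.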

[3] = biological target: Cathepsin S (Homo sapiens, UniProt P25774); assay: Inhibition of cathepsin S
Sequence of Cathepsin S (P25774 whole entry): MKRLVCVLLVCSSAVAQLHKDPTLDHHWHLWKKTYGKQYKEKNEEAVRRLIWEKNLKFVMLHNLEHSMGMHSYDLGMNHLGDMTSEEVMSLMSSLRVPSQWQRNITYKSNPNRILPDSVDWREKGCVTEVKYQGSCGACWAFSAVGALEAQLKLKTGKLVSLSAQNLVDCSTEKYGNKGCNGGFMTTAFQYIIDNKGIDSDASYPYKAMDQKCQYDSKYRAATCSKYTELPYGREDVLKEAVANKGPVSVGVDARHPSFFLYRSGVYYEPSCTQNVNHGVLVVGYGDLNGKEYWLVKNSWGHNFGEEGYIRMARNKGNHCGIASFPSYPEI
In short: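 Cathepsin S 0.7 nM with inhibitor (added in DMSO), 5 min at 37 °C in pH 6.1 phosphate buffer containing NaCl, DTT, EDTA and Tween-20. IC50 from V_i/V_o plot, converted to K_i via IC50 − E_t/2.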

[4] = biological target: Procathepsin L (Homo sapiens, UniProt P07711); assay: Inhibition of cathepsin L
Sequence of Procathepsin L (P07711 whole entry): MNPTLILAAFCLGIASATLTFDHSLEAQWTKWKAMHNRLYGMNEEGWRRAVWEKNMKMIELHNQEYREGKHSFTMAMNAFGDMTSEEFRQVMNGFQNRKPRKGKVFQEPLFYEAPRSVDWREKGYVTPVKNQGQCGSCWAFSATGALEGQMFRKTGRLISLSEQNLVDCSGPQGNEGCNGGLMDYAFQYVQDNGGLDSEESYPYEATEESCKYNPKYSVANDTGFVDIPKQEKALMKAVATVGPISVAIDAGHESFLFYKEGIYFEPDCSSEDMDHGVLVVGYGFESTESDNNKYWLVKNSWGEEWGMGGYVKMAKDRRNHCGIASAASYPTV

Row | Compound | Ki [1] [nM] | Ki [2] [nM] | Ki [3] [nM] | Ki [4] [nM]
1 | O=CCOc1ccccc1-c1ccc(F)c(F)c1F | > 15000 | 1510 |  | 
2 | CCCc1ccc(-c2ccccc2OCC=O)c(F)c1F | > 15000 | 1280 | 48.7 | 
3 | CC(C)Cc1ccc(-c2ccccc2OCC=O)c(F)c1F | > 15000 | 1240 | 9.6 | > 15000
